Laboratory results from ChEMBL document CHEMBL1151756, “Design, synthesis, and biological evaluation of N-carboxyphenylpyrrole derivatives as potent HIV fusion inhibitors targeting gp41” (J Med Chem, 2008).
The source made the active and inactive calls. The rule behind the calls is not given here.

Tests used:
[1] = Inhibition of HIV1 3B gp41 six-helix bundle formation after 30 mins by sandwich ELISA
[2] = system: Human immunodeficiency virus 1; experiment: Antiviral activity against HIV1 3B in human MT2 cells assessed as inhibition of p24 antigen level after 4 days by ELISA; assay type: functional, organism-based; settings: Human immunodeficiency virus 1, 3B, MT2, 96 h
In short: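 Medium then replaced without compound. Day 4 post-infection, supernatants lysed with 5% Triton X-100; p24 measured by sandwich ELISA with HIVIG capture, anti-p24 mAb, TMB, A450, and a recombinant p24 standard curve. Triplicates; EC50 calculated from percent inhibition.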

[3] = system: MT2; experiment: Cytotoxicity against human MT2 cells after 4 days by XTT assay; assay type: cell-based; settings: mt2, 96 h
In short: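 XTT assay: MT-2 cells (5 × 10⁵/mL) incubated with compound at graded concentrations at 37 °C for 4 days. XTT (1 mg/mL) containing 0.02 μM PMS then added, and A450 read after 4 h. CC50 calculated.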

[4] = Selectivity index, ratio of CC50 for human MT2 cells to EC50 for HIV1 3B; assay type: toxicity, cell-based; settings: read-out: Ratio CC50/EC50
[5] = system: Human immunodeficiency virus 1; experiment: Antiviral activity against HIV1 3B in human MT2 cells assessed as reduction of virus-induced cytopathogenicity; assay type: functional, organism-based

Row | SMILES | IC50 [1] [µM] | EC50 [2] [µM] | CC50 [3] [µM] | selectivity ratio [4] | Activity [5]
1 | O=C(O)c1ccc(N2C(=O)C=CC2=O)cc1O | > 1000 | > 400 | > 400 | – | –
2 | O=C(O)c1cc(N2C(=O)CSC2=S)ccc1Cl | > 1000 | 179 | 155 | 0.87 | –
3 | COC(=O)c1ccc(-c2noc(CCl)n2)cc1 | > 395 | 41.4 | 14.2 | 0.34 | –
4 | Cc1ccc(C)n1-c1ccc(O)c(C(=O)O)c1 | 37.4 | 0.69 | 133 | – | Active
5 | N#CSCc1nc(-c2ccc(C(=O)O)cc2)no1 | 178 | 68 | 383 | 5.64 | –
6 | Cc1ccc(C)n1-c1ccc(Cl)c(C(=O)O)c1 | 78.7 | 1.52 | 211 | 139 | –
7 | O=C(O)c1ccc(N2C(=O)C=CC2=O)cc1 | > 1000 | 205 | > 400 | > 1.95 | –
8 | O=C(O)c1cccc(-c2noc(C(F)(F)F)n2)c1 | > 1000 | > 400 | > 400 | – | –
9 | Nc1nnc(-c2ccc(C(=O)O)cc2)s1 | > 1000 | > 400 | > 400 | – | –
10 | O=C(O)Cc1ccc(-n2cccc2)cc1 | – | 371 | – | – | –
11 | O=C(O)c1ccc(-n2cccc2)cc1O | 70.8 | 81.7 | 443 | 5.42 | –
12 | O=C(O)c1ccc(N2C(=O)CSC2=S)cc1 | > 1000 | 258 | 143 | 0.56 | –
13 | COc1ccc(N2C(=O)CSC2=S)cc1 | > 1000 | 63.4 | 89.6 | 1.41 | –
14 | O=C(O)c1cc(-n2cccc2)ccc1Cl | 58.7 | – | 336 | – | –
15 | COC(=O)c1ccc(-c2noc(CSC#N)n2)cc1 | 171 | 11 | 43.7 | 3.99 | –
16 | Cc1ccc(C)n1-c1ccc(S(N)(=O)=O)cc1 | 182 | 99.1 | 117 | 1.18 | –
17 | O=C(O)c1ccc(-c2noc(CBr)n2)cc1 | > 353 | 127 | 81.9 | 0.64 | –
18 | O=C(O)c1cccc(N2C(=O)CSC2=S)c1 | > 1000 | 204 | 165 | 0.81 | –
19 | COC(=O)c1ccc(-c2noc(CBr)n2)cc1 | > 337 | 88 | 32.7 | 0.37 | –
20 | O=C(O)c1ccc(-c2noc(CO)n2)cc1 | 26.4 | 153 | 455 | 2.98 | –

Row | SMILES | IC50 [1] [µM] | EC50 [2] [µM] | CC50 [3] [µM] | selectivity ratio [4] | Activity [5]
21 | Cc1ccc(C)n1-c1cccc(C(=O)O)c1 | 42.2 | 11.8 | 88.4 | 7.49 | –
22 | O=C(O)c1ccc(-c2noc(C(F)(F)F)n2)cc1 | 224 | 3.06 | 82.2 | 26.9 | –
23 | O=C(O)c1cccc(-n2cccc2)c1 | 211 | 44.8 | 302 | 6.74 | –
24 | Cc1ccc(C)n1-c1ccc(C(=O)O)cc1 | 189 | 174 | 136 | 0.78 | –
25 | Cc1ccc(C)n1-c1ccc(Cl)cc1C(=O)O | 60.3 | 8.56 | – | – | –
26 | Cc1ccc(C)n1-c1cccc(-c2nnn[nH]2)c1 | 25.6 | 7.7 | 249 | 32.4 | –
27 | COC(=O)c1ccc(-n2c(C)ccc2C)cc1O | 287 | 59.1 | 88.9 | 1.5 | –
28 | COC(=O)c1ccc(-n2cccc2)cc1O | – | 35.4 | 379 | 10.7 | –
29 | O=C(O)c1cc(-n2cccc2)ccc1O | 48.7 | 9.66 | – | – | –
30 | COC(=O)c1ccc(N2C(=O)C=CC2=O)cc1O | 101 | 39.4 | 66.2 | 1.68 | –
31 | Cc1ccc(C)n1-c1ccc(CC(=O)O)cc1 | 225 | 2.1 | 204 | 97.1 | –
32 | c1cc(-c2nnn[nH]2)cc(-n2cccc2)c1 | 226 | 41 | 436 | 10.6 | –
33 | O=C(O)c1cc(N2C(=O)CSC2=S)ccc1O | > 1000 | 166 | 152 | 0.92 | –
34 | O=C(O)c1ccc(-n2cccc2)cc1 | 129 | 69.2 | – | – | –
35 | O=C1CSC(=S)N1c1cccc(C(F)(F)F)c1 | > 1000 | 116 | 85.4 | 0.74 | –
36 | O=C(O)c1ccc(Cn2cccc2)cc1 | 157 | 63.9 | – | – | –
37 | O=C(O)c1cccc(-c2noc(CCl)n2)c1 | 346 | 57.7 | 64.9 | 1.12 | –
38 | O=C(O)c1ccc(-c2noc(CCl)n2)cc1 | > 420 | 3.91 | 64 | 16.4 | –
39 | CCOC(=O)c1ccc(-c2noc(CO)n2)cc1 | 178 | 373 | 385 | 1.03 | –
40 | O=C1CSC(=S)N1c1ccc(O)cc1 | > 1000 | 35.7 | 84.9 | 2.38 | –
